Assay [1] concerns Hepatitis B virus. Briefly: Ratio EC50 for PMEA to compound for Hepatitis B virus infected in human HuH7 cells assessed as reduction in viral DNA level treated day 3 to day 8 post transfection by real time quantitative PCR analysis. In kind it is functional, Huh-7.
For assay [2], the system named is Human immunodeficiency virus 1. Put plainly: Ratio EC50 for PMEA to compound for HIV1 clade B isolate 2101 infected in human H9 cells assessed as inhibition of viral replication. In kind it is functional. Put shortly:
(§1)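 Ratio computed as EC50 of PMEA divided by EC50 of the test compound, both measured against the same clinical isolate in H9 cells.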

Assay [3] deals with Hepatitis B virus. Put plainly: Ratio EC50 for PMEA to compound for Hepatitis B virus infected in human HepAD38 cells assessed as reduction in viral DNA level after 6 days by real time quantitative PCR analysis. The class given is functional.
Assay [4] relates to Hepatitis B virus. Briefly: Antiviral activity against Hepatitis B virus infected in human HuH7 cells assessed as reduction in viral DNA level treated day 3 to day 8 post transfection by real time quantitative PCR analysis. In kind it is functional, organism-based. To be noted: Huh-7.
For assay [5], the system named is Human immunodeficiency virus 1. Briefly: Ratio EC50 for PMEA to compound for HIV1 clade C isolate 4110 infected in human H9 cells assessed as inhibition of viral replication. In kind it is functional. Put shortly: as §1
The subject of assay [6] is Human immunodeficiency virus 1. Put plainly: Ratio EC50 for PMEA to compound for HIV1 clade B isolate 1722 infected in human H9 cells assessed as inhibition of viral replication. The class given is functional. Put shortly: as §1
In assay [7] the test system is Human immunodeficiency virus 1. Briefly: Ratio EC50 for PMEA to compound for HIV1 clade D isolate 1649 infected in human H9 cells assessed as inhibition of viral replication. In kind it is functional. Put shortly: as §1
For assay [8], the system named is Human immunodeficiency virus 1. Put plainly: Ratio EC50 for PMEA to compound for HIV1 clade A/E isolate 2165 infected in human H9 cells assessed as inhibition of viral replication. The class given is functional. A digest of the protocol:
as §1

The test system of assay [9] is Human immunodeficiency virus 1. Put plainly: Ratio EC50 for PMPA to compound for HIV1 clade G isolate 3187 infected in human H9 cells assessed as inhibition of viral replication. In kind it is functional.
Assay [10] concerns Human immunodeficiency virus 1. Briefly: Ratio EC50 for PMPA to compound for HIV1 clade B isolate 2056 infected in human H9 cells assessed as inhibition of viral replication. The class given is functional.
For assay [11], the system named is Human immunodeficiency virus 1. Briefly: Ratio EC50 for PMPA to compound for HIV1 clade A isolate 4113 infected in human H9 cells assessed as inhibition of viral replication. The class given is functional.
Assay [12] deals with Human immunodeficiency virus 1. Put plainly: Ratio EC50 for PMPA to compound for HIV1 clade B isolate 2101 infected in human H9 cells assessed as inhibition of viral replication. In kind it is functional.
The subject of assay [13] is Human immunodeficiency virus 1. Briefly: Ratio EC50 for PMPA to compound for HIV1 clade C isolate 4110 infected in human H9 cells assessed as inhibition of viral replication. The class given is functional.

Usually EC50 stands for the concentration needed to bring the measured effect to its halfway point. As to `Nc1ncnc2c1ncn2CCOCP(=O)([O-])[S-].[Na+].[Na+]` (stereo not drawn), the “Ratio EC50” value turned out to be 1.5 with Hepatitis B virus [1]; 7.16 in assay [2]; 1.5 in the assay on Hepatitis B virus [3]; 6 in assay [5]; 0.66 in [6]; 0.11 in [7]. Besides, in assay [8], the “Ratio EC50” value turned out to be 1.06. In addition, the EC50 in the assay with Hepatitis B virus [4] was determined as 4.5 µM.

For the molecule `C[C@H](Cn1cnc2c(N)ncnc21)OCP(=O)([O-])[S-].[Na+].[Na+]` (stereo partly drawn), the “Ratio EC50” value in [9] is recorded as 1.25; in assay [10] it was 2.77; in assay [11] it was 1.25; in [12], 0.51; in assay [13], 1.54.

These data come from ChEMBL document CHEMBL1828528, “Acyclic nucleoside thiophosphonates as potent inhibitors of HIV and HBV replication” (Eur J Med Chem, 2011).
